Source: PubChem BioAssay
The list is not random: actives were taken first. Their share in the collection is about 1.2%.
CRFBP-R2 agonist = agonists of CRF-BP/CRF-R2 complex, primary screen, cell-based, HEK293, calcium dye fluorescence, uHTS. CRF-binding protein / CRF receptor 2 complex (human). activation, % at 13.2 µM. AID 588473, 2011. 350,000 tested, 0.46% active. calcium dye fluorescence (FLIPR); percent of saturating CRF peptide response;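 active = activation of at least 50%, plus an integration ratio under a set limit after plate pattern correction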
DDE Tn7 FP inh = inhibitors of Tn7 peptide binding to fibrin DD(E), primary screen, biochemical, fluorescence polarization, human fibrin, Tn7 probe. Fibrinogen beta chain (Homo sapiens), P02675. FP displacement of FITC-Tn7 peptide from fibrin DD(E); 0% = median of compound wells per plate. inhibition, % at 8.3 µM. 370,000 tested, 0.13% active. AID 720508, 2013;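 active = inhibition above the mean of compounds falling within the control limits plus 3 SD of them, cut at about 14% in these data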
Target sequence (P02675 whole entry, looked up): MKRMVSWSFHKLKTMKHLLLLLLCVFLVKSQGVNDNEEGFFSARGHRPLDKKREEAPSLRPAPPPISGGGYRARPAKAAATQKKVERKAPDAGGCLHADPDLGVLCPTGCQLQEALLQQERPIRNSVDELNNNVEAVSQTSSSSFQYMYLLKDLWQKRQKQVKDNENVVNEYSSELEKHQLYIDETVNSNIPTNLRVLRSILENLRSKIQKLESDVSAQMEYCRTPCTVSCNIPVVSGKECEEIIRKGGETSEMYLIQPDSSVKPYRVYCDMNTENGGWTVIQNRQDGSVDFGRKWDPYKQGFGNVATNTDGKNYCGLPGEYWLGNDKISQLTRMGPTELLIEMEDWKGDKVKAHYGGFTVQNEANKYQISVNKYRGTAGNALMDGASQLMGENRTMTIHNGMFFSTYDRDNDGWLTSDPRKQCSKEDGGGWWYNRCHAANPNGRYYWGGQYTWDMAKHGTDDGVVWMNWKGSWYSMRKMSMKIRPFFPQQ
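Assay system: Fibrin-DD(E) protein isolated from polymerized human fibrin clots; read-out basis: percent inhibition; medium: Tris/NaCl/CaCl2 buffer, pH 7.8; signal: FP measurement; incubation: 10 min plus 3 h, room temperature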
CRFBP-R2 block = antagonists of CRF-BP/CRF-R2 complex, primary screen, cell-based, HEK293, calcium dye fluorescence, uHTS; CRF-induced calcium fluorescence; inhibition, % at 11.8 µM; 350,000 tested, 0.59% active; AID 588475, 2011;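 active = inhibition of the ligand-induced calcium signal above about 50% at the single tested concentration, limit read from the data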
Tn6 DDE FP = inhibitors of Tn6 peptide binding to fibrin DD(E), primary screen, biochemical, fluorescence polarization, human fibrin, Tn6 probe. Fibrin DD(E) TRITC-Tn6 fluorescence polarization displacement. inhibition, % at 8.3 µM. 370,000 tested, 0.21% active;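 active = inhibition above a per-campaign cutoff: mean of compounds within control limits plus 3 SD, cut at about 15% in these data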
DDE Tn7 confirm = inhibitors of Tn7 peptide binding to fibrin DD(E), confirmation, biochemical, fluorescence polarization, human fibrin, Tn7 probe; shares compounds with DDE Tn7 FP inh; FP displacement of TRITC-Tn7 peptide from DD(E); 0% set at plate's compound-well median; inhibition, % at 8.3 µM; 460 tested, 5% active;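 active = inhibition above the campaign cutoff, the mean of compounds within control limits plus 3 SD, cut at about 14% in these data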;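 note: displacers lower polarization since freed probe rises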
DDE Tn7 FP ctr = DD(E)-Tn7 binding inhibition, counter-screen; inhibition, % at 8.3 µM; AID 720633; shares compounds with DDE Tn7 FP inh; fibrin DD(E), TRITC-Tn7 probe displacement, fluorescence polarization; 460 tested, 3% active;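 active = inhibition above the cutoff, the mean of compounds lying between the control bounds plus 3 SD of those compounds, cut at about 17% in these data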
Hits are given with their value.

How did CCn1nc(C)c(CCC(=O)O)c1C do in these assays?
CRFBP-R2 agonist: inactive; DDE Tn7 FP inh: inactive; CRFBP-R2 block: inactive; Tn6 DDE FP: inactive

What do the screens show for `C#CCn1cc(/C=N/NC(=O)c2cc3ccccc3o2)c2ccccc21`?
CRFBP-R2 agonist: inactive; DDE Tn7 FP inh: 18; CRFBP-R2 block: inactive; Tn6 DDE FP: inactive; DDE Tn7 confirm: 14; DDE Tn7 FP ctr: inactive

What do the screens show for `O=C(c1ccco1)N(Cc1ccc([N+](=O)[O-])cc1)c1ccc(Br)cc1`?
CRFBP-R2 agonist: inactive; DDE Tn7 FP inh: inactive; CRFBP-R2 block: inactive; Tn6 DDE FP: inactive

What do the screens show for `C[C@H]1CN=C(N(C)C)N1CCCCc1ccccc1`?
CRFBP-R2 agonist: inactive; DDE Tn7 FP inh: 15.7; CRFBP-R2 block: inactive; Tn6 DDE FP: inactive; DDE Tn7 confirm: inactive; DDE Tn7 FP ctr: inactive

How did CCCCCCn1c(=O)[nH]c2nc3cc(N)c(C)cc3nc2c1=O do in these assays?
CRFBP-R2 agonist: 325; DDE Tn7 FP inh: 30; CRFBP-R2 block: inactive; Tn6 DDE FP: inactive; DDE Tn7 confirm: inactive; DDE Tn7 FP ctr: inactive

What do the screens show for `COc1cccc(OCCCCSc2ncccn2)c1`?
CRFBP-R2 agonist: inactive; DDE Tn7 FP inh: inactive; CRFBP-R2 block: inactive; Tn6 DDE FP: inactive

How did Nc1ncn(C23CC4CC(CC(C4)C2)C3)n1 do in these assays?
CRFBP-R2 agonist: inactive; DDE Tn7 FP inh: inactive; CRFBP-R2 block: inactive; Tn6 DDE FP: inactive

Results for COc1ccccc1NS(=O)(=O)c1cc(Cl)ccc1OC ?
CRFBP-R2 agonist: inactive; DDE Tn7 FP inh: 14; CRFBP-R2 block: inactive; Tn6 DDE FP: inactive; DDE Tn7 confirm: inactive; DDE Tn7 FP ctr: inactive

What do the screens show for `O=C(NC1CCOCC1)C1CCC(=O)N(CCc2cccc(F)c2)C1` (stereo not drawn)?
CRFBP-R2 agonist: inactive; DDE Tn7 FP inh: inactive; CRFBP-R2 block: inactive; Tn6 DDE FP: inactive

How did C=CCNC(=O)CN(CCc1ccccc1)S(=O)(=O)c1ccccc1 do in these assays?
CRFBP-R2 agonist: inactive; DDE Tn7 FP inh: 16; CRFBP-R2 block: inactive; Tn6 DDE FP: inactive; DDE Tn7 confirm: inactive; DDE Tn7 FP ctr: inactive

How did C=CCn1c(-c2ccc(N)cc2)nc2ccccc21 do in these assays?
CRFBP-R2 agonist: inactive; DDE Tn7 FP inh: inactive; CRFBP-R2 block: inactive; Tn6 DDE FP: inactive

How did C=CCN1[C@@H](C)COc2cc(N3CCCC3)ccc2S1(=O)=O do in these assays?
DDE Tn7 FP inh: inactive; Tn6 DDE FP: inactive

What do the screens show for `COc1ccccc1N1CCN(CC(=O)c2c(C)[nH]c3ccccc23)CC1`?
CRFBP-R2 agonist: inactive; DDE Tn7 FP inh: 16; CRFBP-R2 block: inactive; Tn6 DDE FP: inactive; DDE Tn7 confirm: inactive; DDE Tn7 FP ctr: inactive

How did CC[C@@H](C(=O)[C@@H](C)[C@@H](O)[C@H](C)[C@@H]1O[C@@H]([C@@H](CC)C(=O)O)CC[C@@H]1C)[C@H]1O[C@]2(C=C[C@@H](O)[C@]3(CC[C@@](C)([C@H]4CC[C@](O)(CC)[C@H](C)O4)O3)O2)[C@H](C)C[C@@H]1C do in these assays?
CRFBP-R2 agonist: inactive; DDE Tn7 FP inh: inactive; CRFBP-R2 block: inactive; Tn6 DDE FP: inactive

How did CC(C)C(=O)Nc1nnc(COc2ccc(Cl)cc2)s1 do in these assays?
CRFBP-R2 agonist: inactive; DDE Tn7 FP inh: 14; CRFBP-R2 block: inactive; Tn6 DDE FP: inactive; DDE Tn7 confirm: inactive; DDE Tn7 FP ctr: inactive

What do the screens show for `C[C@H]1CN[C@H](CCO)/C1=C\c1ccccc1`?
CRFBP-R2 agonist: inactive; DDE Tn7 FP inh: inactive; CRFBP-R2 block: inactive; Tn6 DDE FP: inactive

Results for CN(CC(=O)Nc1cccc(F)c1)C(=O)c1cccnc1Sc1ccccc1 ?
CRFBP-R2 agonist: inactive; DDE Tn7 FP inh: inactive; CRFBP-R2 block: inactive; Tn6 DDE FP: inactive

How did CCN(CC)S(=O)(=O)c1cccc(-c2nnc(SCc3ncc(-c4ccccc4)o3)n2C)c1 do in these assays?
CRFBP-R2 agonist: inactive; DDE Tn7 FP inh: 15; CRFBP-R2 block: inactive; Tn6 DDE FP: inactive; DDE Tn7 confirm: inactive; DDE Tn7 FP ctr: inactive

What do the screens show for `COC(=O)[C@]12C[C@H](CC(=O)N3CCN(C(=O)c4ccco4)CC3)C(=O)N(Cc3ccc(Cl)cc3Cl)C1=C[C@H](C1CCCC1)O[C@@H]2C`?
DDE Tn7 FP inh: inactive; Tn6 DDE FP: inactive
